Data taken from ChEMBL document CHEMBL1914457, “Syntheses of phenylpyrazolodiazepin-7-ones as conformationally rigid analogs of aminopyrazole amide scaffold and their antiproliferative effects on cancer cells” (Bioorg Med Chem, 2011).

How the values were obtained:
U-937 = assay: Growth inhibition of human U937 cells after 24 hrs by thiazolyl blue tetrazolium bromide staining-based MTT assay; format: functional; conditions: U-937, 24 h
In short: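 U937 cells kept in RPMI 1640 with 10% FBS, 1% penicillin/streptomycin and 25 mM HEPES at 37 °C, 5% CO2. Seeded at 5 × 10^3 cells/well and incubated 24 h before treatment. Compounds given as a threefold serial dilution over 12 points. Viability read by MTT reduction with thiazolyl blue tetrazolium bromide as absorbance at 570 nm.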

[1] = Growth inhibition of human A375P cells after 24 hrs by MTT assay; format: functional
In short: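 A375P cells grown in DMEM with 10% FBS and 1% penicillin/streptomycin at 37 °C, 5% CO2. Cells lifted with 0.05% trypsin-0.02% EDTA, seeded at 5 × 10^3 cells/well and held 24 h before treatment. Compounds given as a threefold serial dilution over 12 points. Viability read by MTT reduction (CellTiter 96) as absorbance at 590 nm; IC50 fitted from the curve.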

SMILES | GI50 (U-937) [nM] | GI50 [1] [nM]
COc1ccc(Cn2ncc3c2NC(=O)CC(c2cccc(NC(=O)Nc4ccc(Cl)cc4)c2)=N3)cc1 | 580 | 640
COc1ccc(Cn2ncc3c2NC(=O)CC(c2cccc(NC(=O)Nc4cccc(C(F)(F)F)c4)c2)=N3)cc1 | 280 | 250
O=C1CC(c2ccc(NC(=O)Nc3ccc(Cl)c(C(F)(F)F)c3)cc2)=Nc2cnn(Cc3ccccc3)c2N1 | 8680 | 1190
O=C1CC(c2ccc(NC(=O)c3ccc(N4CCOCC4)c(C(F)(F)F)c3)cc2)=Nc2cnn(Cc3ccccc3)c2N1 | 210 | 16400
COc1ccc(Cn2ncc3c2NC(=O)CC(c2cccc(NC(=O)Nc4ccc(C(F)(F)F)cc4)c2)=N3)cc1 | 110 | 770
COc1ccc(Cn2ncc3c2NC(=O)CC(c2cccc(NC(=O)Nc4ccc(Cl)c(Cl)c4)c2)=N3)cc1 | 14900 | 3860
Cc1cn(-c2cc(NC(=O)Nc3ccc(C4=Nc5cnn(Cc6ccccc6)c5NC(=O)C4)cc3)cc(C(F)(F)F)c2)cn1 | > 30000 | > 30000
O=C1CC(c2cccc(NC(=O)c3cc(N4CCOCC4)cc(C(F)(F)F)c3)c2)=Nc2cnn(Cc3ccccc3)c2N1 | > 30000 | > 30000
Cc1cn(-c2cc(C(=O)Nc3ccc(C4=Nc5cnn(Cc6ccccc6)c5NC(=O)C4)cc3)cc(C(F)(F)F)c2)cn1 | > 30000 | > 30000
O=C1CC(c2ccc(NC(=O)Nc3ccc(Cl)c(C(F)(F)F)c3)cc2)=Nc2cn[nH]c2N1 | > 30000 | > 30000
O=C1CC(c2cccc(NC(=O)Nc3ccc(Cl)cc3)c2)=Nc2cn[nH]c2N1 | > 30000 | > 30000
O=C1CC(c2ccc(NC(=O)Nc3cccc(Cl)c3)cc2)=Nc2cnn(Cc3ccccc3)c2N1 | 670 | 2070
